Experimental data published in ChEMBL document CHEMBL3352313 (J Med Chem, 2014).

Tests used:
[1] = target: T1, Muscarinic acetylcholine receptor M5 (Homo sapiens) (UniProt P08912); test: Positive allosteric modulator activity at human muscarinic acetylcholine receptor subtype 5 expressed in CHO cells by calcium mobilization assay relative to acetylcholine; format: functional, cell-based
T1 sequence (whole entry): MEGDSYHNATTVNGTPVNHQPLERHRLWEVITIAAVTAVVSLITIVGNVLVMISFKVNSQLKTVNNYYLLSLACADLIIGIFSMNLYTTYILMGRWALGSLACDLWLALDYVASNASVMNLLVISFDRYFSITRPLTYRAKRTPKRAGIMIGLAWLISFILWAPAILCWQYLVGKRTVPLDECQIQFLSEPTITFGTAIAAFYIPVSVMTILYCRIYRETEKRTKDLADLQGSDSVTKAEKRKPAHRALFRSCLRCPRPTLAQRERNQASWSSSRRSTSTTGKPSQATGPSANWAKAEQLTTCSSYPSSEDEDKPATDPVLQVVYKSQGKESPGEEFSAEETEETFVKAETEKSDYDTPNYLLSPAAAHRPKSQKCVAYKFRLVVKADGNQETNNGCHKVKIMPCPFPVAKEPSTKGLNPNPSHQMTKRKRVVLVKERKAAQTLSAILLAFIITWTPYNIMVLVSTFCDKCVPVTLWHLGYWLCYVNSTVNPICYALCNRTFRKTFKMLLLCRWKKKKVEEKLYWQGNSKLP

[2] = target: T2, Muscarinic acetylcholine receptor M4 (Homo sapiens, UniProt P08173); test: Activity at human muscarinic acetylcholine receptor subtype 4 expressed in CHO cells co-transfected with chimeric Gqi5 by calcium mobilization assay; format: functional, cell-based
T2 sequence (P08173 whole entry): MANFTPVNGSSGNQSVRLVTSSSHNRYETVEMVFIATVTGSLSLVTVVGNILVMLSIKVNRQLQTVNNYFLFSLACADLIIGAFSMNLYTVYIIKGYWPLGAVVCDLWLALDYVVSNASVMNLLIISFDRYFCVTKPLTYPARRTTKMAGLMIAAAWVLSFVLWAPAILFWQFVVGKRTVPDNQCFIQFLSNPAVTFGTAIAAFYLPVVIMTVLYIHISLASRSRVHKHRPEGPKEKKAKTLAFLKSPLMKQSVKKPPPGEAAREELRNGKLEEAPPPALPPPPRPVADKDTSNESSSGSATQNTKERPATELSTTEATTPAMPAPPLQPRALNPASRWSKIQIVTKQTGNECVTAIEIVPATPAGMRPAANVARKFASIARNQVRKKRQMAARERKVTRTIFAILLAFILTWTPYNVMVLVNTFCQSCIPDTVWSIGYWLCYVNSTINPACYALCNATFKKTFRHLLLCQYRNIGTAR
Summary of the method: (§1)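 Muscarinic subtype selectivity by fluorescence calcium mobilization in highly expressing CHO lines with similar receptor levels; Gi/o-coupled M2 and M4 cells co-transfected with chimeric Gqi5 to couple to Ca2+ mobilization. Read-outs are PAM EC50 and ACh max response. Mean ± SEM of at least three independent determinations.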

[3] = target: T3, Muscarinic acetylcholine receptor M5 (Rattus norvegicus, UniProt P08911); test: Activity at rat muscarinic acetylcholine receptor subtype 5 expressed in CHO cells by calcium mobilization assay; format: functional, cell-based; summary of the method: as §1
T3 sequence (P08911 whole entry): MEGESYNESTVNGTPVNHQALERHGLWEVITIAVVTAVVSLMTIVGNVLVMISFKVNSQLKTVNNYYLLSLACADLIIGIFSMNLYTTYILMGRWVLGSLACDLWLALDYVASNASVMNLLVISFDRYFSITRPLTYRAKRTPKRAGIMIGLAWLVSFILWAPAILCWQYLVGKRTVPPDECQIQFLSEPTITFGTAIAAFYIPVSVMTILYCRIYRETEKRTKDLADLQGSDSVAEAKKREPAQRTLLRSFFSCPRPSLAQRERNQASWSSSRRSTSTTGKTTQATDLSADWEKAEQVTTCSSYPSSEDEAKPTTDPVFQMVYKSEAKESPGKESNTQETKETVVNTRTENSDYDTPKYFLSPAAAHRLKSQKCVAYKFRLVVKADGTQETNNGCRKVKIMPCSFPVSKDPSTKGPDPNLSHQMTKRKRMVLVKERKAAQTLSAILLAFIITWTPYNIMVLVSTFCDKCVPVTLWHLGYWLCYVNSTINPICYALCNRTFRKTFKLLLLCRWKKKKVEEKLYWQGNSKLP

[4] = target: T4, Muscarinic acetylcholine receptor M2 (Rattus norvegicus, UniProt P10980); test: Activity at rat muscarinic acetylcholine receptor subtype 2 expressed in CHO cells co-transfected with chimeric Gqi5 by calcium mobilization assay; format: functional, cell-based; summary of the method: as §1
T4 sequence (P10980 whole entry): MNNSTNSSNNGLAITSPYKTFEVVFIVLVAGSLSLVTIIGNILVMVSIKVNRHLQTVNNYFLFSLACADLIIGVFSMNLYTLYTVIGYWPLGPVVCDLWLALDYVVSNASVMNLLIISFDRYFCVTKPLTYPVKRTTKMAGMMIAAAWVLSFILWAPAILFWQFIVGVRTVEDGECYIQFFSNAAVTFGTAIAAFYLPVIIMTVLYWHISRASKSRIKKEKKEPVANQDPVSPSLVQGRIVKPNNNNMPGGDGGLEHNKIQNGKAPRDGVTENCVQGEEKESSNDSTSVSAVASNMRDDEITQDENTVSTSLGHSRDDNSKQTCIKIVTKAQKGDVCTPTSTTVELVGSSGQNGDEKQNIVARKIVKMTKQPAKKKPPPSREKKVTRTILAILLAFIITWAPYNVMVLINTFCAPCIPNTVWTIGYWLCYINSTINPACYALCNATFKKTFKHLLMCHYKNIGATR

[5] = target: T5, Muscarinic acetylcholine receptor M1 (Rattus norvegicus, UniProt P08482); test: Activity at rat muscarinic acetylcholine receptor subtype 1 expressed in CHO cells by calcium mobilization assay; format: functional, cell-based; summary of the method: as §1
T5 sequence (P08482 whole entry): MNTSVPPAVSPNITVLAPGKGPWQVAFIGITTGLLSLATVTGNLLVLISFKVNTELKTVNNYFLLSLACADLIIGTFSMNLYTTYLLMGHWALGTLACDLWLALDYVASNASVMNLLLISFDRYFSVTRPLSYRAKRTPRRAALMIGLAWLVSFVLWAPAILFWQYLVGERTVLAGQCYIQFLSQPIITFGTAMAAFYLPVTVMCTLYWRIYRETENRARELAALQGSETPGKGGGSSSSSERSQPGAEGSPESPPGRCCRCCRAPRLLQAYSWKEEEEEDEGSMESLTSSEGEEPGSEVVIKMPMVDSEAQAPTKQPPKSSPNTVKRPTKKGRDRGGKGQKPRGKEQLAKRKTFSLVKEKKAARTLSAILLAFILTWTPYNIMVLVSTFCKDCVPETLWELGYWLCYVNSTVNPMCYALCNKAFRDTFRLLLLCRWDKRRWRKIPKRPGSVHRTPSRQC

Homo sapiens = species on record: Homo sapiens; test: Selectivity index, ratio of EC50 for human muscarinic acetylcholine receptor subtype 3 to EC50 for human muscarinic acetylcholine receptor subtype 5
Plasma = test: Fraction unbound in rat plasma at 5 uM incubated for 4 hrs at 37 degC by equilibrium dialysis based LC/MS/MS analysis; format: ADME, cell-free
Summary of the method: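 Fraction unbound measured in rat and human plasma and in rat brain homogenate.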

[6] = Plasma clearance in Sprague-Dawley rat 1 mg/kg, iv administered as single dose by LC/MS/MS utilizing electrospray ionization method; format: ADME, organism-based; design: dose 1 mg/kg, route intravenous

CCN(Cc1ccccc1C(F)(F)F)C(=O)C1CCN(S(=O)(=O)c2ccc3[nH]ncc3c2)CC1
%max [1]: 96% | EC50 [2]: > 30000 nM | EC50 [3]: 610 nM | EC50 [4]: > 30000 nM | EC50 [5]: 2000 nM | Ratio EC50 (Homo sapiens): > 10 | Fu (Plasma): 0.014 | clearance [6]: 66 mL/min/kg
